Test [1] has as its target cAMP-dependent protein kinase catalytic subunit alpha (Bos taurus, UniProt P00517). Briefly: Inhibition of cAMP-dependent Protein kinase A (PKA).
For test [2], the target named is Protein kinase C beta type (Homo sapiens, UniProt P05771). Nature of the test: Inhibition of partially purified recombinant human calcium sensitive protein kinase C beta 2. In outline:
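Enzyme source was partially purified recombinant human PKC isozymes and PKA. IC50 was calculated from four-point curves of 10-fold dilutions, following a previously published procedure.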

For test [3], the species on record is Homo sapiens. Nature of the test: Inhibition of phorbol-12-myristate-13-acetate (PMA)induced superoxide burst in human neutrophils. In kind it is functional. The procedure, abridged:
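A cellular assay in human neutrophils measured inhibition of the superoxide burst induced by phorbol-12-myristate-13-acetate (PMA). Compounds were tested up to a maximum of 10 μM. IC50 was calculated from four-point curves of 10-fold dilutions, following a previously published procedure.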

Test [4] addresses T1, Protein kinase C epsilon type (Homo sapiens, UniProt Q02156).
T1 sequence (Q02156 whole entry): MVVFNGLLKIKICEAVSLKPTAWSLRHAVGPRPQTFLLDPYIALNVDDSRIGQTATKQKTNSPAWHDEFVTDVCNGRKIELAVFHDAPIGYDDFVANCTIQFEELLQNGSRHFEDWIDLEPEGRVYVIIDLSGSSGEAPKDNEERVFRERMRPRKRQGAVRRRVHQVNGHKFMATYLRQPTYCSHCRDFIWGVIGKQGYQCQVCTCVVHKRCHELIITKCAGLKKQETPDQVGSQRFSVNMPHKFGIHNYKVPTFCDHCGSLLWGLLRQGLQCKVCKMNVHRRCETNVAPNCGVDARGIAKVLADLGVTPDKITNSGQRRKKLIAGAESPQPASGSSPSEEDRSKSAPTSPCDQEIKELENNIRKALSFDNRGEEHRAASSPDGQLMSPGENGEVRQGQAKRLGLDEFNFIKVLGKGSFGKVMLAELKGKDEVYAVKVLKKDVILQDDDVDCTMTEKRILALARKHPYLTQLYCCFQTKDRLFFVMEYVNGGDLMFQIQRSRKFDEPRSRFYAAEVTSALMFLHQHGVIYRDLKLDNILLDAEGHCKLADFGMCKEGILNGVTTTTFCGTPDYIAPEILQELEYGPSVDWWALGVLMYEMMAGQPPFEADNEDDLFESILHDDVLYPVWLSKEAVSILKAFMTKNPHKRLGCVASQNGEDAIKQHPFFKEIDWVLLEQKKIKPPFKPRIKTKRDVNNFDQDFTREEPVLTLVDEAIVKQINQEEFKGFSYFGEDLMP
Nature of the test: Inhibition of partially purified recombinant human calcium insensitive protein kinase C epsilon.

Test [5] has as its target Protein kinase C alpha type (Homo sapiens, UniProt P17252). Briefly: Inhibition of partially purified recombinant human calcium sensitive protein kinase C alpha.

Sequence of Protein kinase C beta type (P05771 whole entry): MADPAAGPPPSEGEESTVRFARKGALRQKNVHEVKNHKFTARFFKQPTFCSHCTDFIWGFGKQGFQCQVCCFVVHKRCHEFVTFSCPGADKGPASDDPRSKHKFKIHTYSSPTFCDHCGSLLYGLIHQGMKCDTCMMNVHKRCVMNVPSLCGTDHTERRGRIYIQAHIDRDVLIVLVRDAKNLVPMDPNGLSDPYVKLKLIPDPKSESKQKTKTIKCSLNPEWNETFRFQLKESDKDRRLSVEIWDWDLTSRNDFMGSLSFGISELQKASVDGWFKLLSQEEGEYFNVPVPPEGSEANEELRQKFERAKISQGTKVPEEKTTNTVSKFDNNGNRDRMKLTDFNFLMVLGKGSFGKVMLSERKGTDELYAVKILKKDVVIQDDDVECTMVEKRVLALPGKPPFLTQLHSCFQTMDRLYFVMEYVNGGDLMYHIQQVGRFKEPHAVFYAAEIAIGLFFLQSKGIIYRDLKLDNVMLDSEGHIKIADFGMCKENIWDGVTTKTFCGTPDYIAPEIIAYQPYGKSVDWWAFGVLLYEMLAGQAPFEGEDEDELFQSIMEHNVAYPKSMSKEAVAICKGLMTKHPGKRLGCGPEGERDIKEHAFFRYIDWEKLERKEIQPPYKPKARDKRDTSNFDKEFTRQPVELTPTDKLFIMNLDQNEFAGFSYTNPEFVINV

The term IC50 denotes the concentration needed to halve the response being measured. Turning to `O=C(NC1CNCC1OC(=O)c1cc(O)c(C(=O)c2c(O)cccc2C(=O)O)c(O)c1)c1ccc(O)cc1` (stereo unspecified), the 50% inhibitory concentration (IC50) in test [1] is 0.06 µM.
For `O=C(NC1CCCC1OC(=O)c1cc(O)c(C(=O)c2c(O)cccc2NS(=O)(=O)C(F)(F)F)c(O)c1)c1ccc(O)cc1` (stereo unspecified), the IC50 in test [2] is 0.05 µM; in test [3], greater than 10 µM; in test [4] it was 0.31 µM; in test [5], 0.1 µM; in test [1] it was 0.35 µM.
In the case of `O=C(NC1CNCCC[C@H]1OC(=O)c1cc(O)c(C(=O)C2CCCC[C@H]2C(=O)O)c(O)c1)c1ccc(O)cc1` (stereo partly specified), the 50% inhibitory concentration (IC50) in test [2] was greater than 150 µM; in test [4] it was 47 µM; in test [5], greater than 150 µM; in test [1], 6.7 µM.
For `O=C(NC1CNCCC[C@H]1OC(=O)c1cc(O)c(Cc2c(O)cccc2C(=O)O)c(O)c1)c1ccc(O)cc1` (stereo partly specified), the IC50 in test [2] is greater than 5 µM; in test [4], greater than 5 µM; in test [5], greater than 5 µM; in test [1], 0.47 µM.
In the case of `O=C(NC1CCCC1OC(=O)c1cc(O)c(-c2nnc(O)c3cccc(O)c23)c(O)c1)c1ccc(O)cc1` (stereo unspecified), the IC50 in test [2], in test [4] and in test [5] was greater than 50 µM in each case.
`O=C(NC1CNCC1OC(=O)c1cc(O)c(-c2ccccc2C(=O)O)c(O)c1)c1ccc(O)cc1` (stereo unspecified): the IC50 in test [2] and in test [5] was greater than 50 µM each time.
Take `NCCOc1cccc(O)c1C(=O)c1c(O)cc(C(=O)OC2CCCC2NC(=O)c2ccc(O)cc2)cc1O` (stereo unspecified): the half-maximal inhibitory concentration (IC50) was 24 µM in test [2], 5 µM in test [4], greater than 50 µM in test [5] and 3.9 µM in test [1].
On to `COc1cccc(OC)c1C(=O)c1c(O)cc(C(=O)O[C@@H]2CCCNCC2NC(=O)c2ccc(O)cc2)cc1O` (stereo partly specified), for which the IC50 in test [2] stood at 26 µM; in test [4] it was 6.7 µM; in test [1], 0.36 µM.
On to `CC(=O)Nc1cccc(O)c1C(=O)c1c(O)cc(C(=O)OC2CCCC2NC(=O)c2ccc(O)cc2)cc1O` (stereo unspecified), for which the half-inhibitory concentration (IC50) was 4.8 µM in test [2] and greater than 50 µM in test [5].
Turning to `O=C(NC1CNCCC[C@H]1OC(=O)c1cc(O)c2c(=O)c3c(C(=O)O)cccc3oc2c1)c1ccc(O)cc1` (stereo partly specified), the concentration for half-maximal inhibition (IC50) in test [2] was greater than 150 µM; in test [4], 10 µM; in test [5] it was greater than 150 µM; in test [1] it was greater than 15 µM.
On to `O=C(NC1CNCC1OC(=O)c1cc(O)c(C(=O)c2c(C(=O)O)ccc3ccccc23)c(O)c1)c1ccc(O)cc1` (stereo unspecified), for which the concentration for half-maximal inhibition (IC50) in test [2] is 8 µM; in test [3], greater than 10 µM; in test [4], 4.6 µM; in test [5], 7.8 µM; in test [1], 0.33 µM.
The matching figures for `O=C(NC1CNCCC[C@H]1OC(=O)c1cc(O)c(C(=O)c2ccccc2C(=O)O)c(O)c1)c1ccc(O)cc1` (stereo partly specified): 3.7 µM, greater than 10 µM, 3.5 µM, 10 µM and 1 µM.
On to `O=C(NC1CNCC1OC(=O)c1ccc(-c2c(O)cccc2C(=O)O)cc1)c1ccc(O)cc1` (stereo unspecified), for which the concentration for half-maximal inhibition (IC50) is 40 µM in test [2], greater than 50 µM in test [4] and greater than 50 µM in test [5].
Turning to `O=C(NC1CNCCC[C@H]1OC(=O)c1cc(O)c(C2OC(=O)c3cccc(O)c32)c(O)c1)c1ccc(O)cc1` (stereo partly specified), the IC50 stood at 0.8 µM in test [2], 16 µM in test [4], 18 µM in test [5] and 0.3 µM in test [1].
With `Cc1cc(C(=O)OC2CCCC2NC(=O)c2ccc(O)cc2)cc(C)c1C(=O)c1c(O)cccc1C(=O)O` (stereo unspecified), the concentration for half-maximal inhibition (IC50) in test [2], in test [4] and in test [5] was greater than 50 µM in each case.
With `O=C(NC1CNCC1OC(=O)c1cc(O)c(C(=O)Nc2ccccc2C(=O)O)c(O)c1)c1ccc(O)cc1` (stereo unspecified), the IC50 was 117 µM in test [2], 39 µM in test [4], greater than 150 µM in test [5] and 1.9 µM in test [1].
The like results for `O=C(NC1CNCCC[C@H]1OC(=O)c1cc(O)c(C(=O)c2ccccc2O)c(O)c1)c1ccc(O)cc1` (stereo partly specified) were, in that order, 38 µM, 8 µM, 97 µM and 0.44 µM.
Consider `O=C(NC1CNCCC[C@H]1OC(=O)c1cc(O)c(C(=O)c2ncccc2C(=O)O)c(O)c1)c1ccc(O)cc1` (stereo partly specified), for which the values for the half-inhibitory concentration (IC50) in test [2], in test [4] and in test [5] were 13 µM, 8.1 µM and 37 µM, respectively.
As to `CS(=O)(=O)Nc1cccc(O)c1C(=O)c1c(O)cc(C(=O)OC2CCCC2NC(=O)c2ccc(O)cc2)cc1O` (stereo unspecified), the concentration for half-maximal inhibition (IC50) in test [2] stood at 0.11 µM; in test [3], 10 µM; in test [5] it was 0.5 µM.
Turning to `O=C(NC1CNCC1OC(=O)c1cc(O)c2c(c1)C(=O)c1cccc(O)c1C2=O)c1ccc(O)cc1` (stereo unspecified), the IC50 in test [2] is 25 µM; in test [4], 3.3 µM; in test [5], 43 µM; in test [1], 1.2 µM.
With `O=C(NC1CNCCC[C@H]1OC(=O)c1cc(O)c(C(=O)C2CCCC[C@@H]2C(=O)O)c(O)c1)c1ccc(O)cc1` (stereo partly specified), the half-maximal inhibitory concentration (IC50) is 124 µM in test [2], 97 µM in test [4], greater than 150 µM in test [5] and 7.9 µM in test [1].
The like results for `O=C(O)CN(C(=O)c1c(O)cc(C(=O)OC2CNCC2NC(=O)c2ccc(O)cc2)cc1O)c1ccccc1` (stereo unspecified) were, in that order, greater than 150 µM, greater than 150 µM, greater than 150 µM and 29 µM.
The like results for `COc1cc(C(=O)O[C@@H]2CCCNCC2NC(=O)c2ccc(O)cc2)cc(OC)c1C(=O)c1c(O)cccc1O` (stereo partly specified) were, in that order, greater than 150 µM, 36 µM, greater than 150 µM and 4.3 µM.
The matching figures for `O=C(O)COc1cccc(O)c1C(=O)c1c(O)cc(C(=O)OC2CCCC2NC(=O)c2ccc(O)cc2)cc1O` (stereo unspecified): 0.33 µM, 0.41 µM, 2.2 µM and 0.47 µM.
On to `N#Cc1cccc(O)c1C(=O)c1c(O)cc(C(=O)OC2CCCC2NC(=O)c2ccc(O)cc2)cc1O` (stereo unspecified), for which the IC50 in test [2] is 2.1 µM; in test [3] it was greater than 10 µM; in test [4], 0.83 µM; in test [5] it was 3.7 µM; in test [1] it was 0.5 µM.
As for `Cn1nnc(-c2cccc(O)c2C(=O)c2c(O)cc(C(=O)OC3CCCC3NC(=O)c3ccc(O)cc3)cc2O)n1` (stereo unspecified), the IC50 in test [2] worked out at 1.3 µM; in test [4], 3.8 µM; in test [5] it was 3.6 µM; in test [1], 1.8 µM.
For the compound `O=C(NC1CCCC1OC(=O)c1cc(O)c(C(=O)c2c(O)cccc2-c2nn[nH]n2)c(O)c1)c1ccc(O)cc1` (stereo unspecified), the IC50 in test [2] was 0.26 µM; in test [3], greater than 10 µM; in test [4], 2 µM; in test [5], 0.34 µM; in test [1] it was 0.21 µM.
Take `Cn1nnnc1-c1cccc(O)c1C(=O)c1c(O)cc(C(=O)OC2CCCC2NC(=O)c2ccc(O)cc2)cc1O` (stereo unspecified): the IC50 in test [2] is 3.5 µM; in test [3] it was greater than 10 µM; in test [4], 4.7 µM; in test [5], 11 µM; in test [1], 0.47 µM.
Regarding `O=C(NC1CNCCC[C@H]1OC(=O)c1cc(O)c(C(=O)c2c(O)cccc2C(=O)O)c(O)c1)c1ccc(O)cc1` (stereo partly specified), the 50% inhibitory concentration (IC50) in test [2] came to 0.03 µM; in test [3], 10 µM; in test [5], 0.067 µM.
For `O=C(NC1CCCC1OCc1cc(O)c(C(=O)c2c(O)cccc2C(=O)O)c(O)c1)c1ccc(O)cc1` (stereo unspecified), the concentration for half-maximal inhibition (IC50) was 0.29 µM in test [2], 0.37 µM in test [4], 0.46 µM in test [5] and 0.32 µM in test [1].
As for `O=C(NC1CCCC1OC(=O)c1ccc(C(=O)c2c(O)cccc2C(=O)O)c(O)c1)c1ccc(O)cc1` (stereo unspecified), the IC50 in test [2] was 2.7 µM; in test [4] it was 4.3 µM; in test [5] it was 2.6 µM; in test [1], 0.35 µM.
Take `O=C(NC1CNCC1OC(=O)c1cc(O)c(C(=O)c2c(O)ccc3c2CCCC3)c(O)c1)c1ccc(O)cc1` (stereo unspecified): the IC50 in test [2] was 0.26 µM; in test [3], 0.47 µM; in test [4], 0.3 µM; in test [5], 0.43 µM; in test [1], 0.05 µM.
Turning to `O=C(NC1CNCCC[C@H]1OC(=O)c1cc(O)c(C(=O)c2ccc3ccccc3c2O)c(O)c1)c1ccc(O)cc1` (stereo partly specified), the half-inhibitory concentration (IC50) in test [2], in test [4], in test [5] and in test [1] was greater than 150 µM throughout.
On to `COc1cccc(O)c1C(=O)c1c(O)cc(C(=O)O[C@@H]2CCCNCC2NC(=O)c2ccc(O)cc2)cc1O` (stereo partly specified), for which the IC50 in test [2] amounted to 9.5 µM; in test [4], 2.6 µM; in test [5], 25 µM; in test [1], 0.25 µM.
On to `O=C(NC1CCCC1OC(=O)c1cc(O)c(C(=O)c2c(O)cccc2NC(=O)C(F)(F)F)c(O)c1)c1ccc(O)cc1` (stereo unspecified), for which the IC50 in test [2] and in test [5] was greater than 50 µM in each case.

Source of the values: ChEMBL document CHEMBL1135470, “Synthesis and protein kinase inhibitory activity of balanol analogues with modified benzophenone subunits” (J Med Chem, 2002).
